Data from ChEMBL document CHEMBL1126849, “Synthesis of A-ring fluorinated derivatives of (17 alpha,20E/Z)-[125I]iodovinylestradiols: effect on receptor binding and receptor-mediated target tissue uptake” (J Med Chem, 1993).

How the values were obtained:
Conditions in all cases: in vivo
Rattus norvegicus [1] = test: Biodistribution in thyroid of Immature Female rat after 1 hr administration of 3 micro Ci (111 kBq) in the presence of (+E2); type: ADME, organism-based, Thyroid gland
How it was run: (§1)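 Immature female Long Evans rats (21–24 days, 45–70 g), three to five per group, given 125I-labeled steroid (3 μCi, 111 kBq) by lateral tail vein without anesthesia. Vehicle: ethanol diluted in saline with 1% Tween-80, final ethanol 9%, 0.22 μm filtered. +E2 groups received 60 μg unlabeled estradiol co-injected. Killed under ether at set times; tissues KCl-washed, blotted, weighed, gamma counted; %ID/g, mean with SE.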

Rattus norvegicus [2] = test: Biodistribution in thyroid of Immature Female rat after 3 hour administration of 3 micro Ci (111 kBq) in the absence of 60 microg estradiol; type: ADME, organism-based, Thyroid gland; how it was run: as §1
Rattus norvegicus [3] = test: Biodistribution in thyroid of Immature Female rat after 5 hour administration of 3 micro Ci (111 kBq) in the absence of 60 microg estradiol; type: ADME, organism-based, Thyroid gland; how it was run: as §1
Rattus norvegicus [4] = test: Biodistribution in blood of Immature Female rat after 5 hour administration of 3 micro Ci (111 kBq) in the absence of 60 microg estradiol; type: ADME, organism-based
How it was run: (§2)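 Immature female Long Evans rats (21–24 days, 45–70 g), unanesthetized in retention cages, given 3 µCi (111 kBq) 125I-labeled steroid i.v. via lateral tail vein. Vehicle was ethanol diluted in saline containing 1% Tween-80, giving 9% ethanol final. The blocking group received 60 µg unlabeled estradiol co-injected. Rats were killed under ether by axillary bleeding, and tissues were KCl-washed and gamma-counted. Data are %ID/g, mean ± SE, n=3–5.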

Rattus norvegicus [5] = test: Biodistribution in fat of Immature Female rat after 12 hour administration of 3 micro Ci (111 kBq) in the absence of 60 microg estradiol; type: ADME, organism-based, Adipose tissue; how it was run: as §2
Rattus norvegicus [6] = test: Biodistribution in fat of Immature Female rat after 1 hr administration of 3 micro Ci (111 kBq) in the absence of 60 microg estradiol; type: ADME, organism-based, Adipose tissue; how it was run: as §2
Rattus norvegicus [7] = test: Biodistribution in fat of Immature Female rat after 1 hr administration of 3 micro Ci (111 kBq) in the presence of (+E2); type: ADME, organism-based, Adipose tissue; how it was run: as §2
Rattus norvegicus [8] = test: Biodistribution in uterus of Immature Female rat after 3 hour administration of 3 micro Ci (111 kBq) in the absence of 60 microg estradiol; type: ADME, organism-based
How it was run: (§3)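 Immature female Long Evans rats (21–24 days, 45–70 g), 3–5 per group, unanesthetized in retention cages, given 3 μCi (111 kBq) 125I-labeled steroid by lateral tail vein. Vehicle: ethanol diluted with saline containing 1% Tween-80, final ethanol 9%. +E2 group co-injected 60 μg unlabeled estradiol (1 h only). Killed under ether; tissues KCl-washed, weighed, gamma-counted. Output: %ID/g (mean, SE) and uterus to blood or nontarget (muscle, spleen, lungs) ratios.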

Rattus norvegicus [9] = test: Biodistribution in uterus of Immature Female rat after 5 hour administration of 3 micro Ci (111 kBq) in the absence of 60 microg estradiol; type: ADME, organism-based; how it was run: as §3
Rattus norvegicus [10] = test: Biodistribution in uterus / blood of Immature Female rat after 12 hour administration of 3 micro Ci (111 kBq) in the absence of 60 microg estradiol; type: ADME, organism-based
How it was run: (§4)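 Same in vivo procedure: immature female Long Evans rats (21–24 days), three to five per group, 3 μCi (111 kBq) tracer i.v. via tail vein in 9% ethanol/saline/1% Tween-80, ± 60 μg estradiol co-injected at 1 h. Uterus %ID/g (gamma counting) divided by blood, or by nontarget organ (muscle, spleen, lungs), %ID/g to give ratios.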

Rattus norvegicus [11] = test: Biodistribution in blood of Immature Female rat after 12 hour administration of 3 micro Ci (111 kBq) in the absence of 60 microg estradiol; type: ADME, organism-based; how it was run: as §2
Rattus norvegicus [12] = test: Biodistribution in blood of Immature Female rat after 1 hr administration of 3 micro Ci (111 kBq) in the absence of 60 microg estradiol; type: ADME, organism-based; how it was run: as §2
Rattus norvegicus [13] = test: Biodistribution in lungs of Immature Female rat after 3 hour administration of 3 micro Ci (111 kBq) in the absence of 60 microg estradiol; type: ADME, organism-based, Lung; how it was run: as §2
Rattus norvegicus [14] = test: Biodistribution in lungs of Immature Female rat after 5 hour administration of 3 micro Ci (111 kBq) in the absence of 60 microg estradiol; type: ADME, organism-based, Lung; how it was run: as §2
Rattus norvegicus [15] = test: Biodistribution in muscle of Immature Female rat after 12 hour administration of 3 micro Ci (111 kBq) in the absence of 60 microg estradiol; type: ADME, organism-based, Muscle tissue; how it was run: as §1
Rattus norvegicus [16] = test: Biodistribution in spleen of Immature Female rat after 12 hour administration of 3 micro Ci (111 kBq) in the absence of 60 microg estradiol; type: ADME, organism-based; how it was run: as §1
Rattus norvegicus [17] = test: Biodistribution in spleen of Immature Female rat after 3 hour administration of 3 micro Ci (111 kBq) in the absence of 60 microg estradiol; type: ADME, organism-based; how it was run: as §1
Rattus norvegicus [18] = test: Biodistribution in uterus / spleen, muscle, lungs of Immature Female rat after 3 hour administration of 3 micro Ci (111 kBq) in the absence of 60 microg estradiol; type: ADME, organism-based; how it was run: as §4
Rattus norvegicus [19] = test: Biodistribution in kidney of Immature Female rat after 1 hr administration of 3 micro Ci (111 kBq) in the absence of 60 microg estradiol; type: ADME, organism-based; how it was run: as §2
Rattus norvegicus [20] = test: Biodistribution in kidney of Immature Female rat after 5 hour administration of 3 micro Ci (111 kBq) in the absence of 60 microg estradiol; type: ADME, organism-based; how it was run: as §2
Rattus norvegicus [21] = test: Biodistribution in liver of Immature Female rat after 12 hour administration of 3 micro Ci (111 kBq) in the absence of 60 microg estradiol; type: ADME, organism-based; how it was run: as §2
Rattus norvegicus [22] = test: Biodistribution in liver of Immature Female rat after 5 hour administration of 3 micro Ci (111 kBq) in the absence of 60 microg estradiol; type: ADME, organism-based; how it was run: as §2
Rattus norvegicus [23] = test: Biodistribution in lungs of Immature Female rat after 12 hour administration of 3 micro Ci (111 kBq) in the absence of 60 microg estradiol; type: ADME, organism-based, Lung; how it was run: as §2
Rattus norvegicus [24] = test: Biodistribution in uterus / spleen, muscle, lungs of Immature Female rat after 12 hour administration of 3 micro Ci (111 kBq) in the absence of 60 microg estradiol; type: ADME, organism-based; how it was run: as §4
Rattus norvegicus [25] = test: Biodistribution in blood of immature femalee rat after 1 hr administration of 3 micro Ci (111 kBq) in the presence of (+E2); type: ADME, organism-based; how it was run: as §2
Rattus norvegicus [26] = test: Biodistribution in uterus/blood of immature female rat after 12 hour administration of 3 micro Ci (111 kBq) in the absence of 60 microg estradiol; type: ADME, organism-based; how it was run: as §3
Rattus norvegicus [27] = test: Biodistribution in uterus/spleen, muscle, lungs of immature female rat after 12 hour administration of 3 micro Ci (111 kBq) in the absence of 60 microg estradiol; type: ADME, organism-based; how it was run: as §3
Rattus norvegicus [28] = test: Biodistribution in uterus/spleen, muscle, lungs of immature female rat after 1 hr administration of 3 micro Ci (111 kBq) in the absence of 60 microg estradiol; type: ADME, organism-based; how it was run: as §3
Rattus norvegicus [29] = test: Biodistribution in uterus/spleen, muscle, lungs of immature female rat after 5 hour administration of 3 micro Ci (111 kBq) in the absence of 60 microg estradiol; type: ADME, organism-based; how it was run: as §3
Rattus norvegicus [30] = test: Biodistribution in liver of Iimmature female rat after 3 hour administration of 3 micro Ci (111 kBq) in the absence of 60 microg estradiol; type: ADME, organism-based; how it was run: as §2
Rattus norvegicus [31] = test: Biodistribution in liver of Iimmature female rat after 1 hr administration of 3 micro Ci (111 kBq) in the presence of (+E2); type: ADME, organism-based; how it was run: as §2

Row | ID/g (Rattus norvegicus [1]) [%] | ID/g (Rattus norvegicus [2]) [%] | ID/g (Rattus norvegicus [3]) [%] | ID/g (Rattus norvegicus [4]) [%] | ID/g (Rattus norvegicus [5]) [%] | ID/g (Rattus norvegicus [6]) [%] | ID/g (Rattus norvegicus [7]) [%] | ID/g (Rattus norvegicus [8]) [%] | ID/g (Rattus norvegicus [9]) [%] | ID/g (Rattus norvegicus [10]) [%] | ID/g (Rattus norvegicus [11]) [%] | ID/g (Rattus norvegicus [12]) [%] | ID/g (Rattus norvegicus [13]) [%] | ID/g (Rattus norvegicus [14]) [%] | ID/g (Rattus norvegicus [15]) [%] | ID/g (Rattus norvegicus [16]) [%] | ID/g (Rattus norvegicus [17]) [%] | ID/g (Rattus norvegicus [18]) [%] | ID/g (Rattus norvegicus [19]) [%] | ID/g (Rattus norvegicus [20]) [%] | Compound | also measured
1 | 71 | 126 | 274 | 0.17 | 0.83 | 2.68 | 2.3 | 10.45 | 12.04 | 122.53 | 0.1 | 0.26 | 0.69 | 0.52 | 0.25 | 0.22 | 0.48 | 16.64 | 2.03 | 0.94 | CO[C@H]1C[C@@]2(C)[C@@H](CC[C@@]2(O)/C=C/I)[C@@H]2CCc3c(ccc(O)c3F)[C@H]21 | ID/g (Rattus norvegicus [21]): 2.28%; ID/g (Rattus norvegicus [22]): 2.72%; ID/g (Rattus norvegicus [23]): 0.3%; ID/g (Rattus norvegicus [24]): 50.9%
2 |  |  |  |  |  |  |  |  |  |  |  |  |  |  |  |  |  |  |  |  | CO[C@H]1C[C@@]2(C)[C@@H](CC[C@@]2(O)/C=C\I)[C@@H]2CCc3c(ccc(O)c3F)[C@H]21 | ID/g (Rattus norvegicus [25]): 0.81%
3 | 170 | 882 | 1210 | 0.34 | 0.13 | 1.71 | 4.78 | 9.59 | 8.81 | 50.35 | 0.17 | 0.54 | 0.54 | 0.35 | 0.1 | 0.22 | 0.39 | 21.65 | 1.56 | 0.71 | CO[C@H]1C[C@@]2(C)[C@@H](CC[C@@]2(O)/C=C\I)[C@@H]2CCc3cc(O)c(F)cc3[C@H]21 | ID/g (Rattus norvegicus [21]): 0.65%; ID/g (Rattus norvegicus [22]): 1.12%; ID/g (Rattus norvegicus [23]): 0.13%; ID/g (Rattus norvegicus [24]): 33.82%
4 |  |  |  |  |  |  |  |  |  |  |  |  |  |  |  |  |  |  |  |  | C[C@]12CC[C@@H]3c4cc(F)c(O)cc4CC[C@H]3[C@@H]1CC[C@@]2(O)/C=C/I | ID/g (Rattus norvegicus [26]): 0.92%; ID/g (Rattus norvegicus [27]): 1.25%; ID/g (Rattus norvegicus [28]): 1.42%; ID/g (Rattus norvegicus [29]): 1.14%; ID/g (Rattus norvegicus [30]): 2.87%
5 |  |  |  |  |  |  |  |  |  |  |  |  |  |  |  |  |  |  |  |  | CO[C@H]1C[C@@]2(C)[C@@H](CC[C@@]2(O)/C=C/I)[C@@H]2CCc3cc(O)c(F)cc3[C@H]21 | ID/g (Rattus norvegicus [31]): 4.4%
